Results taken from ChEMBL document CHEMBL4602727, “Lead Optimization of Second-Generation Acridones as Broad-Spectrum Antimalarials” (J Med Chem, 2020).

What was measured:
Assay type in all cases: ADME, organism-based
[1] = AUC (0 to last) in ICR mouse liver at 80 mg/kg, po administered as single dose; set-up: dose 80 mg/kg, time 0 - last, route oral
[2] = AUC (0 to infinity) in ICR mouse liver at 80 mg/kg, po administered as single dose; set-up: dose 80 mg/kg, route oral, time infinity
[3] = Ratio of AUC (0 to infinity) in ICR mouse liver to plasma at 80 mg/kg, po administered as single dose; conditions: liver and plasma, read-out: Ratio AUC
[4] = Apparent volume of distribution in ICR mouse plasma at 80 mg/kg, po administered as single dose; conditions: read-out: Vz/F
Procedure, shortened: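 Male ICR mice, 7 weeks old, 23–28 g, received a single intragastric 80 mg/kg dose in DD water (100 μL/20 g). […] Cmax and Tmax came from the concentration–time curves; t1/2 = ln2/kel; AUC by linear trapezoidal rule extrapolated to infinity; MRT = AUMC/AUC.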

For `O=c1c2ccc(OCc3ccc(OC(F)(F)F)cc3)cc2[nH]c2cc(F)cc(F)c12`, the AUC(0-t) [1] was 20400 ng·h/mL.

With `O=c1c2ccc(OCc3cccc(OC(F)(F)F)c3)cc2[nH]c2cc(F)cc(F)c12` the AUC(0-inf) [2] was 19300 ng·h/mL.

`O=c1c2ccc(Oc3ccc(OC(F)(F)F)cc3)cc2[nH]c2cc(Cl)cc(F)c12` gave a Kp [3] of 112.

For `O=c1c2cc(OCc3ccc(OC(F)(F)F)cc3)ccc2[nH]c2cc(F)cc(F)c12`, the Vd/F [4] was 290 L/kg.

`O=c1c2ccc(OCc3cccc(C(F)(F)F)c3)cc2[nH]c2cc(F)cc(F)c12` gave an AUC(0-t) [1] of 11500 ng·h/mL.
